# Experimental data taken from ChEMBL document CHEMBL3297737, “Discovery of the first potent and orally available agonist of the orphan G-protein-coupled receptor 52” (J Med Chem, 2014).
# Calls of active or inactive are those of the source. The calls are words filed in the database; no cut-off is given here.
# Assays:
# [1] = target: T1, G-protein coupled receptor 52 (Homo sapiens, UniProt Q9Y2T5); test: Agonist activity at human GPR52 expressed in CHO cells assessed as cAMP production after 30 mins by Alphascreen assay; format: functional, cell-based
# [2] = target: T1, G-protein coupled receptor 52; test: Agonist activity at human GPR52 expressed in CHO cells assessed as cAMP production after 30 mins by Alphascreen assay relative to N-(2-Hydroxyethyl)-3-{2-[3-(trifluoromethyl)benzyl]-1-benzofuran-4-yl}benzamide; format: functional, cell-based
# [3] = target: T1, G-protein coupled receptor 52; test: Agonist activity at human GPR52 expressed in CHO cells assessed as cAMP production at 10 uM after 30 mins by Alphascreen assay; format: functional, cell-based
# [4] = tested on: Mus musculus; test: Antipsychotic activity against methamphetamine-induced hyperlocomotion in po dosed ICR mouse administered 60 mins prior to methamphetamine challenge measured 150 mins post compound challenge; format: functional, organism-based
# Summary of the method: (§1)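 Male ICR mice, 7–8 weeks old, each in its own cage. Locomotor activity monitored. Compound given orally (1–30 mg/kg) after 60 min habituation. Methamphetamine 2 mg/kg sc injected 60 min later. Activity counts recorded for 150 min after compound dosing. n = 6–7 per group. Williams test versus vehicle + methamphetamine.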
# [5] = tested on: Mus musculus; test: Toxicity in ICR mouse assessed as cataleptogenic effect at 100 mg/kg, po after 1 to 2 hrs; format: organism-based; design: dose 100 mg/kg, route oral; conditions: in vivo
# Summary of the method: (§2)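 Male ICR mice, 6–7 weeks old, dosed orally (10–100 mg/kg). Tested 1 and 2 h post-dose by placing forepaws on a steel bar, hind legs on the surface. Time holding immobile posture recorded, capped at 30 s. Three trials averaged per mouse. n = 6 per group. Williams test versus vehicle.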
# [6] = target: D(2) dopamine receptor (Homo sapiens) (UniProt P14416); test: Agonist activity at dopamine D2 receptor (unknown origin)
# [7] = species on record: Homo sapiens; test: Agonist activity at 5HT2 receptor (unknown origin)
# [8] = tested on: Mus musculus; test: Toxicity in ICR mouse assessed as extrapyramidal side effects at 100 mg/kg, po after 1 to 2 hrs; format: organism-based; design: dose 100 mg/kg, route oral; conditions: in vivo; summary of the method: as §2
# [9] = species on record: Homo sapiens; test: Agonist activity at AMPA receptor (unknown origin)
# [10] = target: D(1A) dopamine receptor (Homo sapiens) (UniProt P21728); test: Agonist activity at dopamine D1 receptor (unknown origin)
# [11] = tested on: Mus musculus; test: Antipsychotic activity against methamphetamine-induced hyperlocomotion in ICR mouse at 3 mg/kg, po administered 60 mins prior to methamphetamine challenge measured 150 mins post compound challenge; format: functional, organism-based; design: dose 3 mg/kg; summary of the method: as §1
# [12] = Cmax in mouse at 1 mg/kg, po administered via cassette dosing; format: ADME, organism-based; design: dose 1 mg/kg, route oral; conditions: in vivo
# Summary of the method: (§3)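 Mouse cassette dosing at 0.1 mg/kg iv and 1 mg/kg po. Plasma Cmax, AUC0–8h and oral bioavailability determined.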
# [13] = target: Glutamate [NMDA] receptor (Homo sapiens) (UniProt Q05586+Q12879+Q13224+O15399+O60391+Q14957+Q8TCU5); test: Agonist activity at NMDA receptor (unknown origin)
# [14] = Ratio of AUC from brain to plasma in mouse at 30 mg/kg, po; format: ADME, organism-based; design: dose 30 mg/kg, route oral; conditions: read-out: Ratio AUC
# Summary of the method: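 Brain/plasma AUC ratio determined in mice after oral administration of 30 mg/kg.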
# [15] = AUC (0 to 8 hrs) in mouse at 1 mg/kg, po administered via cassette dosing; format: ADME, organism-based; design: time < 8 hr, dose 1 mg/kg, route oral; conditions: plasma; summary of the method: as §3
# [16] = target: D(1A) dopamine receptor (Homo sapiens) (UniProt P21728); test: Agonist activity at human dopamine D1 receptor expressed in CHO cells; format: cell-based
# Summary of the method: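 cAMP production measured in CHO cells expressing human dopamine D1 receptor (DRD1). Mean ± SD, n = 4.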
# [17] = Oral bioavailability in mouse at 1 mg/kg administered via cassette dosing; format: ADME, organism-based; conditions: in vivo; summary of the method: as §3
# [18] = target: T1, G-protein coupled receptor 52; test: Agonist activity at GPR52 (unknown origin) relative to control
# [19] = target: T1, G-protein coupled receptor 52; test: Agonist activity at GPR52 (unknown origin)
# T1 sequence (Q9Y2T5 whole entry): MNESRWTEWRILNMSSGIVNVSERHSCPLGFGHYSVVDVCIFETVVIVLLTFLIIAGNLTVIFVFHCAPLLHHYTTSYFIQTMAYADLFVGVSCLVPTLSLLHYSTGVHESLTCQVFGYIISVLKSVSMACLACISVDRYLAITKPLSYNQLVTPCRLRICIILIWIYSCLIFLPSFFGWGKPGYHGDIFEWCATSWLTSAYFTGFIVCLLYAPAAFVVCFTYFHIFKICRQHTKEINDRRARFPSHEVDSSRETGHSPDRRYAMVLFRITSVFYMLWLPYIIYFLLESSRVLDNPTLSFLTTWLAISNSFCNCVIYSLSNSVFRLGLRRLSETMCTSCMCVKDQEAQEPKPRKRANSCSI
# Chain of D(1A) dopamine receptor (Homo sapiens) (P21728 whole entry): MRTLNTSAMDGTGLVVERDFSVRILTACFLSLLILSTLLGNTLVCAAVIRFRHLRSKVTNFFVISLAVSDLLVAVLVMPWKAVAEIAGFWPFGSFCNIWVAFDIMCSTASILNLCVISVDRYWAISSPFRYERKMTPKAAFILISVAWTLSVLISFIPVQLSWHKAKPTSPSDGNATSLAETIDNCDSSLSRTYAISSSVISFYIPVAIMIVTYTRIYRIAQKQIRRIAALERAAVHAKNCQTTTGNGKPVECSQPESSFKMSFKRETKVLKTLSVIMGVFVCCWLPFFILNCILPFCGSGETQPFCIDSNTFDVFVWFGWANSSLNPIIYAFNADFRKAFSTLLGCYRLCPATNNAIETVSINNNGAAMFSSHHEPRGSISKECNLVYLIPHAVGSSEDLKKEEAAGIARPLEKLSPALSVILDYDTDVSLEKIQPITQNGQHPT
# Chain of D(2) dopamine receptor (Homo sapiens) (P14416 whole entry): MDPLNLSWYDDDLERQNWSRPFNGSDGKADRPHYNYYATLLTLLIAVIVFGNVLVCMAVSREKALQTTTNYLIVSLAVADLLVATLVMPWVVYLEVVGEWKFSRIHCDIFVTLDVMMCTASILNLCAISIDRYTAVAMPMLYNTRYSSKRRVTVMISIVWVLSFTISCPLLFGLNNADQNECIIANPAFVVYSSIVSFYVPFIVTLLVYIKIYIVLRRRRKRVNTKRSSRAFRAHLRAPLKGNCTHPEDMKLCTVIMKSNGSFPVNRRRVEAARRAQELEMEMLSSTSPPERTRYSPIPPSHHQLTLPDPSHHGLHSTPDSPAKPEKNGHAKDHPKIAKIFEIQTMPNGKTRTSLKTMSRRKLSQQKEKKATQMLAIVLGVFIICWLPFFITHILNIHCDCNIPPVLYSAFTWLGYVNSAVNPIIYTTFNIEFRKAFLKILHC
EC50 [1] [µM],Emax [2] [%],SMILES,further results
0.0347,74.8,O=C(NCCO)c1cccc(-c2cccc3cc(Cc4cccc(C(F)(F)F)c4)oc23)c1,
> 10,,Cc1c(Cc2cccc(C(F)(F)F)c2)oc2cccc(-c3cccc(C(=O)NCCO)c3)c12,Activity [3]: 20%
0.0389,79.1,O=C(NCCO)c1cccc(-c2cccc3nn(Cc4cccc(C(F)(F)F)c4)cc23)c1,
0.209,56.1,O=C(NCCO)c1cccc(-c2cccc3c2OC(Cc2cccc(C(F)(F)F)c2)C3)c1 (racemic),
0.0427,85,COCCNC(=O)c1cccc(-c2cccc3cc(Cc4cccc(C(F)(F)F)c4)sc23)c1,
0.0295,79.8,COCCNC(=O)c1cccc(-c2cccc3cc(Cc4cc(F)cc(Cl)c4)sc23)c1,Activity [4]: Dose-dependent effect; Activity [5]: Non-toxic; Activity [6]: inactive; Activity [7]: inactive; Activity [8]: Non-toxic; Activity [9]: inactive; Activity [10]: inactive; Activity [11]: Active; Cmax [12]: 108 ng/mL; Activity [13]: inactive; Kp [14]: 0.94; AUC(0-t) at 8 h [15]: 614 ng·h/mL; Activity [16]: inactive; bioavailability [17]: 73%
> 10,,COc1ccc(-c2ccnc(NCCc3ccc(OC)c(OC)c3)n2)cc1,Activity [3]: 33%
0.055,102,NC(=O)CNC(=O)c1cccc(-c2cccc3cc(Cc4cccc(C(F)(F)F)c4)sc23)c1,
0.0282,85.7,O=C(NCCO)c1cccc(-c2cccc3oc(Cc4cccc(C(F)(F)F)c4)cc23)c1,
0.038,68.6,O=C(NCCO)c1cccc(-c2cccc3sc(Cc4cccc(C(F)(F)F)c4)cc23)c1,
0.646,45.9,O=C(NCCO)c1cccc(-c2cccc3c2CC(Cc2cccc(C(F)(F)F)c2)O3)c1 (racemic),
0.0646,69.7,O=C(NCCO)c1cccc(-c2cccc3cn(Cc4cccc(C(F)(F)F)c4)nc23)c1,
,,O=C(NCCO)c1cccc(-c2cccc(OCCc3cc(F)cc(Cl)c3)n2)c1,Emax [18]: 79%; EC50 [19]: 0.347 µM
0.0813,71.5,Cc1c(Cc2cccc(C(F)(F)F)c2)oc2c(-c3cccc(C(=O)NCCO)c3)cccc12,
0.0832,107,NC(=O)CNC(=O)c1cccc(-c2ccc(F)c3cc(Cc4cccc(C(F)(F)F)c4)sc23)c1,
0.0372,79.6,O=C(NCCO)c1cccc(-c2cccc3cc(Cc4cccc(C(F)(F)F)c4)sc23)c1,
,,O=C(NCCO)c1cccc(-c2cccc(OCCc3cccc(C(F)(F)F)c3)n2)c1,Emax [18]: 73.1%; EC50 [19]: 0.646 µM
